Reference: ChEMBL document CHEMBL1275590, “Novel arylimidamides for treatment of visceral leishmaniasis” (Antimicrob Agents Chemother, 2010)

What was measured:
Mus musculus [1] = assay: Toxicity in BALB/c mouse assessed as liver necrosis at 150 mg/kg/day, po; assay type: organism-based; set-up: route oral; conditions: in vivo
Summary of the method: (§1)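 Female BALB/c mice (n = 5 per dose), dosed once daily for 5 consecutive days p.o. (20 ml/kg) or i.v. (10 ml/kg) with compound in sterile water, prepared fresh daily under yellow light. Vehicle controls n = 5 per route. Clinical observations, body weights, serum chemistry and hematology on day 6 before necropsy; histopathology of formalin-fixed tissues. Chemistry analysed by one-way ANOVA with Dunnett's posttest.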

Mus musculus [2] = assay: Toxicity in BALB/c mouse assessed as ataxia at 100 mg/kg/day, ip after second dose; assay type: organism-based; set-up: route intraperitoneal; conditions: in vivo
Mus musculus [3] = assay: Toxicity in BALB/c mouse assessed as decrease in body weight at 150 mg/kg/day, po administered for five days; assay type: organism-based; set-up: route oral; conditions: in vivo; summary of the method: as §1
Mus musculus [4] = assay: Toxicity in BALB/c mouse assessed as tremor at 50 mg/kg/day, ip administered for five days; assay type: organism-based; set-up: route intraperitoneal; conditions: in vivo
Summary of the method: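 Acute overt toxicity was checked in uninfected female BALB/c mice before the efficacy work. Compounds were given intraperitoneally once daily for 5 days, and mice were watched for clinical signs such as ruffled fur, hypoactivity, tremors, ataxia and startle, and for survival.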

Mus musculus [5] = assay: Toxicity in BALB/c mouse assessed as decrease in liver weight at 150 mg/kg/day, po administered for five days; assay type: organism-based; set-up: route oral; conditions: in vivo; summary of the method: as §1
[6] = Oral bioavailability in Swiss Webster mouse at 66 mg/kg by HPLC-MS/MS analysis; assay type: ADME, organism-based; conditions: in vivo
Summary of the method: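 Male Swiss Webster mice (n = 3 per time point), single dose by oral gavage (sterile water solution) or tail-vein bolus i.v. (water diluted 1:1 with 2× saline, over ~10–20 s); dose volume 5 ml/kg. Terminal blood sampled from 5 min to 72 h postdose; plasma quantified by HPLC-MS/MS (positive-ion SRM). Noncompartmental analysis gave Cmax, Tmax, AUC0-∞, CL, Vss; bioavailability from p.o. versus i.v. exposure.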

Mus musculus [7] = assay: Toxicity in BALB/c mouse at 25 mg/kg/day, po administered for five days; assay type: organism-based; set-up: route oral; conditions: in vivo
Mus musculus [8] = assay: Renal toxicity in BALB/c mouse assessed as blood urea nitrogen level in serum at 30 mg/kg/day, iv administered for five days (Rvb= 20 mg/dl); assay type: organism-based; set-up: route intravenous; conditions: in vivo; summary of the method: as §1
Mus musculus [9] = assay: Hepatotoxicity in BALB/c mouse assessed as alkaline phosphatase level in serum at 30 mg/kg/day, iv administered for five days (Rvb= 134 U/L); assay type: toxicity, organism-based; set-up: route intravenous; conditions: in vivo
[10] = Induction of mutagenicity in Salmonella serovar Typhimurium TA 98 assessed as number of revertant colonies at 50 ug by Ames assay; assay type: toxicity, Salmonella enterica subsp. enterica serovar Typhimurium
Summary of the method: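 Plate incorporation test, S. Typhimurium TA98 (and TA100), with or without Aroclor 1254-induced rat liver S9 (10% vol/vol). Compound dissolved in sterile water, serially diluted to 1–1,000 or 1–500 μg/plate. Positive controls: 2-nitrofluorene and sodium azide without S9, 2-aminoanthracene with S9; water and DMSO vehicle controls. Revertant colonies and background lawn scored; mutagen if mean revertants ≥2-fold solvent control. Single experiment.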

[11] = Induction of mutagenicity in Salmonella serovar Typhimurium TA 100 assessed as number of revertant colonies at 10 ug by Ames assay in presence of Aroclor 1254-induced rat liver S9 metabolic activation system; assay type: toxicity, subcellular, Salmonella enterica subsp. enterica serovar Typhimurium
Summary of the method: (§2)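 Ames plate incorporation with S. Typhimurium TA98 and TA100, with or without Aroclor 1254-induced rat liver S9 (10% vol/vol). Compound was dissolved in sterile water and serially diluted to 1–500 μg/plate. Positive controls were 2-nitrofluorene and sodium azide without S9, and 2-aminoanthracene with S9; sterile water and DMSO served as vehicles. Revertant colonies and background lawn were scored. A mutagen was defined as a mean revertant count at least 2-fold over solvent control. Single experiment.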

[12] = Induction of mutagenicity in Salmonella serovar Typhimurium TA 98 assessed as number of revertant colonies at 100 ug by Ames assay in presence of Aroclor 1254-induced rat liver S9 metabolic activation system; assay type: toxicity, subcellular, Salmonella enterica subsp. enterica serovar Typhimurium; summary of the method: as §2
[13] = Drug level in Swiss Webster mouse liver at 5 mg/kg, iv after 2 hrs by HPLC/UV analysis; conditions: read-out: Drug uptake

Compound | Activity (Mus musculus [1]) | Activity (Mus musculus [2]) | Activity (Mus musculus [3]) | Activity (Mus musculus [4]) | Activity (Mus musculus [5]) | bioavailability [6] [%] | Activity (Mus musculus [7]) | Activity (Mus musculus [8]) [mg/dL] | Activity (Mus musculus [9]) [U/L] | Activity [10] | Activity [11] | Activity [12] | concentration at 2 h [13] [µM]
CCOc1cc(NC(=N)c2ccccn2)ccc1-c1ccc(-c2ccc(NC(=N)c3ccccn3)cc2OCC)o1 | Toxic | Toxic | Toxic | Toxic | Toxic | 9.3 | Non-toxic |  |  |  |  |  | 
CC(C)Oc1cc(NC(=N)c2ccccn2)ccc1-c1ccc(-c2ccc(NC(=N)c3ccccn3)cc2OC(C)C)o1 |  |  |  |  |  |  |  | 24 | 118 | 28 | 148 | 38 | 18.7
